Test system: MS2 coat protein
Assay: apparent Kd, MS2 coat protein; higher = weaker binding; RNA-MaP array; FMN 200 µM where present
Summary of the method: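 Designs were transcribed by stalled E. coli RNA polymerase on Illumina sequencing-chip clusters. They were titrated with SNAP-549-labelled MS2 coat protein from 0.7 or 1.5 nM, doubling to 3 µM, in 100 mM Tris-HCl pH 7.5, 80 mM KCl, 4 mM MgCl2, BSA, DTT, yeast tRNA and Tween-20, without and then with constant ligand. The apparent Kd is the median of filtered per-cluster fits after normalisation of green signal to red-channel RNA signal and control-cluster median Fmax.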

[1] = designed as: ON switch for flavin mononucleotide, no ligand
[2] = ligand present: flavin mononucleotide, designed as: ON switch for flavin mononucleotide
[3] = designed as: OFF switch for flavin mononucleotide, no ligand
[4] = ligand present: flavin mononucleotide, designed as: OFF switch for flavin mononucleotide

## UUCGCUAAGGUGUAGCGAGACUUGCAAGAAGGGUGAAGAACAUGAGGAUCACCCAUGUAAUCCUUACAGGAUAUUGCUUGACGA
[1]
  apparent Kd: 273 nM
[2]
  apparent Kd: 33.1 nM

## UUCGGCGCAGGAUAUGCAGUUCUGUGUUGAAUCGGCGCGGGACAUGAGGAUCACCCAUGUAGAAGGGUGUUGGG
[3]
  apparent Kd: 374 nM
[4]
  apparent Kd: 239 nM

## UUCGUGCAGCUUAGCUGUACGCGUACAUGAGGAUCACCCAUGUAGGAUAUGGUAGGCAAAGCUUACUAGAAGGAUAUAGUGAUC
[3]
  apparent Kd: 129 nM
[4]
  apparent Kd: 144 nM

## UUCGUGCAGCUUUGCUGUACGCGUACAUGAGGAUCACCCAUGUAGGAUAUGGUACGCGUUGCGUGCUAGAAGGAUAUGGAGAGG
[3]
  apparent Kd: 18.4 nM
[4]
  apparent Kd: 22.9 nM

## UUCGUGUAAGGAUAUACGACCCAUCCCAUUGGGAUGGGCACGUAGAAGGUACAUGAGGAUCACCCAUGUGCUCC
[3]
  apparent Kd: 26.8 nM
[4]
  apparent Kd: 167 nM

## UUCUUUCCUCAUGUACAUGAGGAACAUGAGGAUCACCCAUGUAGAAGGAUUUCAAUUAAAUUAAAAUAGGAUAUACAUCUAUUU
[3]
  apparent Kd: 10.4 nM
[4]
  apparent Kd: 9.34 nM

## UUCUUUCCUCAUGUACAUGAGGAACAUGAGGAUCACCCAUGUAGAAGGAUUUCCCUUAAAUUAAAAUAGGAUAUACAUAUAUUU
[3]
  apparent Kd: 27.9 nM
[4]
  apparent Kd: 24.7 nM

## UUGAUAAGGAGAGGAUAUUGACAUGAGGAUCACCCAUGUACAUGGGAGUAUUUACUGAAUUCUUACGAGAAGGCUUACAUAUUU
[3]
  apparent Kd: 165 nM
[4]
  apparent Kd: 115 nM

## UUGCCUCAGAACAUGAGGAUCACCCAUGUGCUGCGGGCAACGUAGGAUAUGAUGGUGUGACACCGUCAGAAGGAUGAUGGUACC
[1]
  apparent Kd: 5.97 nM
[2]
  apparent Kd: 6.05 nM

## UUGCGGUAGGAGAAGGACAGAGGCGGAAACACAAACAUGAGGAUCACCCAUGUAGGAUAUCCUACCUAACGCGGAUCCCUCCAG
[3]
  apparent Kd: 11.1 nM
[4]
  apparent Kd: 34.6 nM

## UUGCUACAUGAGGAUCACCCAUGUCAGGAUAUUGUCUAUACCGUGGAAGCUGUGUCGAUAAGAAGGGACUGUCU
[3]
  apparent Kd: 24.1 nM
[4]
  apparent Kd: 41.6 nM

## UUGGACGUCCUAGGAUAUGUAGGAUAUUCCUACAUGAGGAUCACCCAUGUUGACAUGGAAGAAGGACAGAAGGACGAUGUCCAU
[1]
  apparent Kd: 551 nM
[2]
  apparent Kd: 71.3 nM

## UUGGACGUCGAAGGAUAUGUAGGAUAUUCCUACAUGAGGAUCACCCAUGUUGACAUGGAAGAAGGACAGAAGGACGAUGUCCAU
[1]
  apparent Kd: 479 nM
[2]
  apparent Kd: 6.78 nM

## UUGGACGUCGUAGGAUAUGUACGAUAUUCCUACAUGAGGAUCACCCAUGUUGACAUGGAAGAAGGACAGAAGGACGAUGUCCAU
[1]
  apparent Kd: 5.5 nM
[2]
  apparent Kd: 4.87 nM

## UUGGACGUCGUAGGAUAUGUAGGAUAUUCCUACAUGAGGAUCACCCAUGUCGACAUGGAAGAAGGACAGAAGGACGAUGUCCAU
[1]
  apparent Kd: 238 nM
[2]
  apparent Kd: 4.22 nM

## UUGGACGUCGUAGGAUAUGUAGGAUAUUCCUACAUGAGGAUCACCCAUGUUAACAUGGAAGAAGGACAGAAGGACGAUGUCCAU
[1]
  apparent Kd: 326 nM
[2]
  apparent Kd: 4.76 nM

## UUGGACGUCGUAGGAUAUGUAGGAUAUUCCUACAUGAGGAUCACCCAUGUUGACAUGGAAGAAGGACAGUAGGACGAUGUCCAU
[1]
  apparent Kd: 251 nM
[2]
  apparent Kd: 8.02 nM

## UUGGACGUCGUAGGAUAUGUAGGAUAUUCCUACAUGAGGAUCACCCAUGUUGACAUGGAAGAUGGACAGAAGGACGAUGUCCAU
[1]
  apparent Kd: 983 nM
[2]
  apparent Kd: 42.1 nM

## UUGGACGUCGUAGGAUAUUUAGGAUAUUCCUACAUGAGGAUCACCCAUGUUGACAUGGAAGAAGGACAGAAGGACGAUGUCCAU
[1]
  apparent Kd: 24.1 nM
[2]
  apparent Kd: 8.23 nM

## UUGGAUAUCACAGGAUAUGCUAAGGAUACCUUAGCAGAAGGGUGAUCCAUCCUAUGGCUGUACAUGAGGAUCACCCAUGUGUCA
[1]
  apparent Kd: 246 nM
[2]
  apparent Kd: 73.6 nM

## UUGGUAUCUGCAGGAUAUUGUAUUUUAAUACUUCAAGAAGGGCAUUACAUGAGGAUCACCCAUGUUUACAUGGUCAUAUUAGUU
[3]
  apparent Kd: 26.1 nM
[4]
  apparent Kd: 20.8 nM

## UUGGUUGUCGUAGGAUAUGUAGGAUAUUCCUACAUGAGGAUCACCCAUGUUAGCAUGGAAGAAGGACAGAAGGACGAUGACCAU
[1]
  apparent Kd: 1010 nM
[2]
  apparent Kd: 16.9 nM

## UUGUACAUAGGAUAUAGUUGUUUGUACAUGAGGAUCACCCAUGUUAUGUAUGUUUUGUUUCUAGAAGGAUGUUGAU
[3]
  apparent Kd: 50.2 nM
[4]
  apparent Kd: 38.9 nM

## UUGUUACGAUUAGGAUAUUAUUGAUUGGACAGUAUGAUUUACAUGAGGAUCACCCAUGUUACUUUUAAGAAGGAAUCGUAUUAU
[3]
  apparent Kd: 20.9 nM
[4]
  apparent Kd: 17.2 nM

## UUGUUAGGGAGAGGAUAUUGACAUGAGGAUCACCCAUGUAUUUGGGAGUGUUUACUGAAUUCUUACGAGAAGGCUUACGAAAUU
[3]
  apparent Kd: 329 nM
[4]
  apparent Kd: 246 nM

## UUGUUAUAUGUAGGAUAUGCAUAUUAUUAUUAUGCAGAAGGACAUGAGGAUCACCCAUGUAUAUUAUUAUUAUAUGUUAUAUAU
[3]
  apparent Kd: 23.8 nM
[4]
  apparent Kd: 29.8 nM

## UUGUUAUAUGUAGGAUAUGCAUAUUAUUAUUAUGCAGAAGGACAUGAGGAUCACCCAUGUGUAUUAUUAUUAUAUAUUAUAUAU
[3]
  apparent Kd: 23.2 nM
[4]
  apparent Kd: 33.2 nM

## UUGUUGUCAGGAUAUCGUUAAUUUAAUUGUUUGUAUUAGUUCGAGAAGGGACAUGAGGAUCACCCAUGUUUUUU
[3]
  apparent Kd: 25.6 nM
[4]
  apparent Kd: 51.5 nM

## UUGUUGUGAGUAAGGAUAUGAUGCAGGAAACUGCGUCAGAAGGUACAUGAGGAUCACCCAUGUUAAUUUUGUUU
[3]
  apparent Kd: 16.8 nM
[4]
  apparent Kd: 23.5 nM

## UUUAAGUCAGGAUAUCGUUAAUUUAAUUAUUUGUUUUAGUUCGAGAAGGGACAUGAGGAUCACCCAUGUAAUUU
[3]
  apparent Kd: 38.8 nM
[4]
  apparent Kd: 41.8 nM

## UUUACAUGAGGAUCACCCAUGUCUUGAAAGAUUAGUUCUGGUGAGGAUAUACAUGAUAAAGAAUUGUAGAAGGCACUGGGUACA
[1]
  apparent Kd: 113 nM
[2]
  apparent Kd: 33.1 nM

## UUUACAUGAGGAUCACCCAUGUUUAGAAAGAUUAAUUUAAGUGAGGAUAUACAUAAUAAUAAAUUGUAGAAGGCACUGGGUACA
[1]
  apparent Kd: 19.3 nM
[2]
  apparent Kd: 20.6 nM

## UUUACGAAAGUCGAACGAUGUAGCAGAAGGACAUGAGGAUCACCCAUGUCAGCUGUAACAGCCAUGUAGGAUAUGCUACAUCCC
[3]
  apparent Kd: 5.24 nM
[4]
  apparent Kd: 6.49 nM

## UUUAGUUUAGGAUAUGUAGACAUUAACAUGAGGAUCACCCAUGUAGAUCCUGAAUUGACUACAGAAGGAAGCAUUU
[3]
  apparent Kd: 248 nM
[4]
  apparent Kd: 446 nM

## UUUAUGGGACAGAAGGGCAAUUUCUUUAAUUAUUAUUUAAAACAUCAUUGCAGGAUAUGUAUAACAUGAGGAUCACCCAUGUAC
[1]
  apparent Kd: 36.2 nM
[2]
  apparent Kd: 12.2 nM

## UUUAUGUAGGAGAAGGAGGACUUCAUGAGGAUCACCCAUGUGUUAGGACUUAGGAUAUUUGACGACAUGAGGAUCACCCAUGUG
[1]
  apparent Kd: 64.3 nM
[2]
  apparent Kd: 56.5 nM

## UUUAUUUCGGCAGGAUAUACAUGUAUAUAUAUUUCUUUAUAUCUUAUUACAUGAGGAUCACCCAUGUAGAAGGGCCUUCUUCUC
[3]
  apparent Kd: 55.1 nM
[4]
  apparent Kd: 49.2 nM

## UUUAUUUUUACAGGAUAUCAUCUAUAUAACUCAUGCACAUGUUUACAUGAGGAUCACCCAUGUUUUGAGAAGGGUAAUGAAACA
[1]
  apparent Kd: 440 nM
[2]
  apparent Kd: 228 nM

## UUUAUUUUUAGAGGAUAUAUUGUGUGUGAGAGAAUAGAAGGCUAAACAUACAUACAUAACAUGAGGAUCACCCAUGUCCAUGUU
[1]
  apparent Kd: 69.2 nM
[2]
  apparent Kd: 54.9 nM

## UUUCUCGGCGAGAAGGGAGUACAUGAGGAUCACCCAUGUGGUCCAUGGAGCUCAGGAUAUCGCGAGGUCGAUGUCGACGGAGUA
[3]
  apparent Kd: 127 nM
[4]
  apparent Kd: 231 nM

## UUUCUCGUUGUGAGGAUAUCGUUUUUGUUUUGGAUCGAGAAGGCACAUGAGGAUCACCCAUGUUUGUUGUGGUU
[3]
  apparent Kd: 119 nM
[4]
  apparent Kd: 87.7 nM

## UUUCUUGGGCAAGGAUAUCCUGUGCGGUUCUGGCUCGUGUCUGUCACAUGAGGAUCACCCAUGUGGGAGAAGGUGCCUGCGGUC
[3]
  apparent Kd: 6.13 nM
[4]
  apparent Kd: 6.1 nM

## UUUGAAUAGGUAGGAUAUACAUACAUUCCUACAUUACUAACAUGAGGAUCACCCAUGUAUACAUUGUAGAAGGACCAGAUUGAU
[3]
  apparent Kd: 26.1 nM
[4]
  apparent Kd: 23.9 nM

## UUUGAAUUGCAAGGAUAUCUUAUUUAGAUUUUAAGAGAAGGUGCUUUAUAGUUACAUGAGGAUCACCCAUGUAUUUCUUUUUAU
[1]
  apparent Kd: 25.5 nM
[2]
  apparent Kd: 17.7 nM

## UUUGAGUUCCGAGACCGCGGGUUCACAGAAGGCAUUAUUACAUGAGGAUCACCCAUGUGGGUACAUGAGGAUAUGUGAUAUGCG
[1]
  apparent Kd: 20.5 nM
[2]
  apparent Kd: 6.99 nM

## UUUGAUUGCACAGGAUAUUGUCAUUUGAGUUGUCAAGAAGGGUGUACAUGAGGAUCACCCAUGUAAUGGUUGCCUCGCUGACUU
[3]
  apparent Kd: 95.7 nM
[4]
  apparent Kd: 272 nM

## UUUGCAUUCCGAGGAUAUUCAUAUAAUAAAUACACAUGAGGAUCACCCAUGUGGCGAUAGCCUAGGGAGAAGGCGGUUUGCUUU
[1]
  apparent Kd: 22.3 nM
[2]
  apparent Kd: 24 nM

## UUUGCAUUCCGAGGAUAUUCUUUUAUUGUCUUCACAUGAGGAUCACCCAUGUGGCGCUUGCGCCGGGAGAAGGCGGUUUGCUUU
[1]
  apparent Kd: 23.9 nM
[2]
  apparent Kd: 24.5 nM

## UUUGGGAACUCUAUGGGCCGCUACAUGAGGAUCACCCAUGUGCAGGAUAUAGGUGUUACUACCGCCUAGAAGGGCACAGACUGA
[3]
  apparent Kd: 23.4 nM
[4]
  apparent Kd: 42.5 nM

## UUUGGGUGGCUGGAGGAUAUUCUUGUGGUUACAUGAGGAUCACCCAUGUGUCGCGCGGUACGCGAGGAGAAGGCUGGCGGCCGUU
[1]
  apparent Kd: 327 nM
[2]
  apparent Kd: 56.2 nM

## UUUGUAAUGUCAGGAUAUAUAAUAAGUCAUACAGUAGAAGGGAUAAUUAUACUCAUGUACAUGAGGAUCACCCAUGUUAAAUAU
[1]
  apparent Kd: 80.1 nM
[2]
  apparent Kd: 45.6 nM

## UUUGUCGGAGUAGGAUAUCAAAUAGAGGGUGUAUGAGAAGGACUUAGACAUGAGGAUCACCCAUGUGUGGGUCGCCUCGAUCUC
[3]
  apparent Kd: 6.88 nM
[4]
  apparent Kd: 10.9 nM

## UUUGUGUGAGGAUAUUAAUUGCAAGCGAAUAGGCUUGUGAUUGAGAAGGCACAUGAGGAUCACCCAUGUUCCUU
[3]
  apparent Kd: 18.1 nM
[4]
  apparent Kd: 151 nM

## UUUUAACAUGAGGAUCACCCAUGUGAGGAUAUCGAAAUUUAUAUUAAUAUUAAUUUAUCGAGAAGGCACAUUUU
[3]
  apparent Kd: 107 nM
[4]
  apparent Kd: 133 nM
